Bioassay records as filed in PubChem BioAssay.
eIF4H FP inh: inhibitors of RNA binding by human eIF4H; Q15056; eIF4H fluorescence polarization binding assay; inhibition, % at 35 µM; 290,000 compounds, 0.94% hits; AID 2012;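 also: calls also rest on retests at 20 µM and on dose response follow-up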
IMP-1 inh: blocks Pseudomonas aeruginosa IMP-1 metallo-beta-lactamase; purified IMP-1, nitrocefin hydrolysis, epi-absorbance fluorescence; inhibition, % at 5.6 µM; 290,000 compounds, 0.45% hits;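 active = inhibition above the mean plus 3 SD of all compounds in the same screening run, cut at about 4.5% in these data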;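 also: 0% = IMP-1 with DMSO and 100% = DMSO wells lacking enzyme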
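System: Purified recombinant IMP-1 metallo-beta-lactamase enzyme | Measured by: Fluorescence quenching readout, ex 480/em 530 nm | Replication: Singlicate | Incubation: 15 min preincubation plus 25 min reaction at 25 °C | Evaluation: Percent inhibition from optical density relative to buffer-blank wells | Benchmarks: DMSO with and without IMP-1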
MLLE-PAM2 inh: blocks PAM2 peptide binding to the PABP1 MLLE domain; P11940; GST-MLLE / FITC-PAM2 fluorescence polarization; inhibition, % at 20 µM; 360,000 compounds, 0.36% hits; in the data active = inhibition above about 35%, passing the limit was not always enough;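 also: plate controls were DMSO wells with GST-MLLE for no effect and wells lacking GST-MLLE protein for full effect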
Target sequence (P11940 whole entry, looked up, the tested form may be a part): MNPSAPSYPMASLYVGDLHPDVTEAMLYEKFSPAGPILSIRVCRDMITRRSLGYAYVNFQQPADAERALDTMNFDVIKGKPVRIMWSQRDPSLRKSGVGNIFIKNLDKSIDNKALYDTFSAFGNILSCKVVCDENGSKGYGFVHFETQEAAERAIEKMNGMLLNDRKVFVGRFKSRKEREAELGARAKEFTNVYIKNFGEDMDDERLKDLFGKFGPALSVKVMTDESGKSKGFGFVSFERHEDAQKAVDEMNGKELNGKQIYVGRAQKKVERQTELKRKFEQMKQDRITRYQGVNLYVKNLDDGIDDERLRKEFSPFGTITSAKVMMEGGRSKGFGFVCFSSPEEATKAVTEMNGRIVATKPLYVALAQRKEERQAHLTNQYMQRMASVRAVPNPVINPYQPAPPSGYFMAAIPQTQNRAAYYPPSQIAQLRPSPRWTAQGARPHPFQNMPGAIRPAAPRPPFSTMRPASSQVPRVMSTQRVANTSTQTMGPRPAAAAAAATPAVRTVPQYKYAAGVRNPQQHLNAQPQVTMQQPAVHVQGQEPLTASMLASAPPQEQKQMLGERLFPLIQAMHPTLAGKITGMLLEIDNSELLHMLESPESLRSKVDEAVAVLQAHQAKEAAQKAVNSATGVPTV
VIM-2 inh: inhibitors of Pseudomonas aeruginosa VIM-2 metallo-beta-lactamase | purified VIM-2, nitrocefin hydrolysis, epi-absorbance fluorescence | 290,000 compounds, 0.89% hits | AID 1527 | inhibition, % at 5.6 µM;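 active = inhibition above the mean of all tested compounds plus 3 SD, cutoff set per screening run, cut at about 7.5% in these data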;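 also: red hydrolysis product quenches plate fluorescence so inhibitors raise well fluorescence; 0% = enzyme with DMSO and 100% = DMSO without enzyme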
PABP FP inh: blocks human PABP binding to poly(A) RNA. fluorescence polarization. calls only at 35 µM. 290,000 compounds, 1% hits. AID 2014;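 also: calls also rest on retests at 20 µM and on dose response follow-up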
An asterisk follows results filed as active; i = inactive; ? = inconclusive; · = not tested or not shown; + = active, no number. A selection: hits, their analogues and other compounds. The true share with any hit is near 2.2%. Unless noted, no rule for the calls is given here.

SMILES	eIF4H FP inh	IMP-1 inh	MLLE-PAM2 inh	VIM-2 inh	PABP FP inh
Cc1cc(C)nc(N2C(=O)CC(C(C)c3ccccc3)C2=O)n1 (stereo unspecified)	-7	9.3*	-5	-1	i
COc1cc(/C=C2\C(=O)N(c3ccc(NC(C)=O)cc3)N=C2c2ccccc2)ccc1O	-1	2	-70	0	i
O=C(N/N=C/c1ccc(OC(=O)c2ccccc2Cl)cc1)c1cc(O)cc(O)c1	92*	-2	0	0	+
Nc1c(C(=O)O)sc2nc(-c3ccc(F)cc3)cc(-c3ccccc3)c12	81	-1	-42	-1	+
CC(C)(C)CN1CCNC(=O)C1CC(=O)NCCN1CCCc2ccccc21 (stereo unspecified)	58*	0	18	-1	i
COc1cccc(-c2ccc3c(c2)N(Cc2ccc(F)cc2)C(=O)C(C)S3)c1 (stereo unspecified)	·	·	9	·	·
COc1ccc(N2Cc3ccccc3C2=O)cc1	-1	-2	3	-1	i
O=C(Nc1cc(F)ccc1F)c1ccc(-n2cncn2)c([N+](=O)[O-])c1	·	·	-37	·	·
CC(C)=CC1C=C(C)C(C)C2C(=O)NNC(=O)C12 (stereo unspecified)	-1	-4	6	0	i
CCOc1ccccc1OCCC(=O)OCC(=O)c1ccc[nH]1	59*	-2	1	-1	+
NN1C(=O)/C(=C\c2ccco2)SC1=S	106*	-2	19	-4	+
O=C(Nc1ccc(S(=O)(=O)Nc2ccccn2)cc1)c1ccc(Cl)cc1Cl	3	-1	1	-3	i
O=c1cccccc1NN=C1CCCCC1	82*	-1	-16	0	+
Cc1c(-c2cccc(Cl)c2)nc2ccccc2c1C(=O)OC/C(O)=C(\C#N)c1nc2ccccc2[nH]1	74	0	-46	-1	i
CC1(OC(=O)CCc2ccccc2)C(=O)C=C2C=C(c3ccsc3)OC=C2C1=O (stereo unspecified)	70*	·	·	·	+
Cc1c(C(=O)O)cccc1-c1ccc(/C=C2/NC(=O)N(c3ccccc3)C2=O)o1	9	-2	6	-4	i
O=C(CCC1N=C2c3ccccc3N=C(SCc3ccccc3Cl)N2C1=O)NCc1ccco1 (stereo unspecified)	-10	-3	1	-2	i
Cc1ccc([N+](=O)[O-])cc1S(=O)(=O)Nc1ccc(C(=O)NCC2CCCO2)cc1 (stereo unspecified)	·	·	-11	·	·
COC(=O)C1=C(C)NC(=O)/C1=C\c1cccs1	-1	-2	15	-3	i
O=C1C=C(c2ccc(F)cc2OCc2ccccc2)C[C@@H](c2ccc(Cl)cc2)C1	·	·	-3	·	·
CC1(C)CCCN(C(=O)c2coc(=O)c(Br)c2)C1	89*	-1	6	-1	+
COc1ccc2c(c1)O[C@@H](c1cccc(C(F)(F)F)c1)[C@H](OC(=O)NCCc1ccc(OC)c(OC)c1)C2=O	9	-3	·	-2	i
COc1ccc(/C=C(/CC(=O)NCc2ccc(Cl)cc2)c2nc3ccccc3s2)cc1	+	-2	-9	-3	i
CC(=O)c1ccc(C(=O)Nc2ccc3c(c2)C(=O)NC3=O)cc1	-4	6.1*	2	0	i
CCOc1ccc2noc3c2c1C(=O)c1ccccc1-3	45	0	i	3	i
SMILES	eIF4H FP inh	IMP-1 inh	MLLE-PAM2 inh	VIM-2 inh	PABP FP inh
O=C(O)c1ccc2c(c1)[C@@H]1C=CC[C@@H]1[C@H](c1ccccn1)N2	·	5.6*	42*	-2	·
COc1cc(C(CC(=O)N2CCCC2)c2c(OC)cc(OC)c3c(-c4ccccc4)cc(=O)oc23)cc(OC)c1OC (stereo unspecified)	78*	·	-3	·	+
O=C1N=C(N2C=CC(=C3C=CNC=C3)C=C2)/C(=C/N=NC(=O)c2ccccc2O)S1	·	-7	48*	-6	·
CC(/C=N/n1c(-c2cccnc2)n[nH]c1=S)=C\c1ccco1	76*	1	2	6	+
COC(=O)N/N=C/c1ccc(OC(=O)/C=C/c2ccco2)cc1	?	0	-3	-4	+
CCN1C(=O)/C(=C2/SC(C)=C(C)N2CC)SC1=S	0	1	52*	-1	i
O=C(NCCSc1ncc(-c2ccc(F)cc2)[nH]1)c1ccc2c(c1)OCO2	·	·	10	·	·
COc1cc(/C=N/NC(=O)c2cncc(Br)c2)ccc1OC(=O)c1ccc2c(c1)OCO2	14	46*	·	0	i
CC(C)COc1ccc(-c2nn(-c3ccccc3)cc2/C=C2/SC(=S)N(CC(=O)O)C2=O)cc1	93*	2	-2	0	i
Cc1ccccc1-c1nc(CS(=O)(=O)CC(=O)NCc2ccco2)c(C)o1	-14	-4	5	-4	i
COc1ccc(CN2CCC(CO)(CCOc3ccccc3)CC2)cc1C	10	-1	6	-4	i
O=[N+]([O-])c1ccc(N/N=C/c2ccc(O)c(O)c2O)c(S(=O)(=O)N2CCOCC2)c1	90	-4	-14	-3	+
COc1ccc(NC(=O)CN(C)C(=O)c2ccc3c(c2)OCCO3)cc1	·	·	7	·	·
O=[N+]([O-])c1cnc2ccccc2c1	4	-4	10	-1	i
COc1ccc(-c2c(C)nc(N)nc2-c2ccc(OCc3ccc(C)cc3)cc2O)cc1OC	0	-3	-5	-4	i
O=C(c1sc2cc(F)ccc2c1Cl)N1CCN(c2ccccc2)CC1	76*	-2	7	-3	+
O=C(NCCCn1ccnc1)c1cc(-c2ccncc2)nc2ccccc12	-6	-1	-4	11*	i
O=C1CC(Sc2nnc(-c3ccccc3)o2)C(=O)N1c1ccccc1 (stereo unspecified)	3	-2	-22	-2	i
Cc1ccc(/C=N/c2sc3c(c2C(N)=O)CCCC3)o1	74*	-3	-2	-2	i
O=C(/C=C/c1ccco1)NC(=S)Nc1ccc(C(=O)O)cc1	97*	1	14	0	+
N#C/C(=C\c1ccccc1[N+](=O)[O-])C(=O)NCc1ccccc1	69*	-1	57*	-1	+
COC(=O)CC1(C(=O)OC)Oc2ccccc2C(=O)N1c1ccc(F)cc1F (stereo unspecified)	·	·	0	·	·
Cc1ccc(-c2nnn(CCC(=O)N3CCCCC3C)n2)cc1 (stereo unspecified)	-8	-1	1	-1	i
COC(=O)c1ccc(NC(=S)NC2CCCCC2C)cc1 (stereo unspecified)	+	-2	14	-1	+
S=c1nc(C2CC2)[nH]c2ccccc12	3	-3	29	11*	i
O=C(O)c1cccnc1SC1CC(=O)N(c2ccccc2)C1=O (stereo unspecified)	4	5.2*	0	-1	i
CCC1S/C(=N/C(=O)NC2CCCCC2)NC1=O (stereo unspecified)	-11	-3	6	-3	i
COc1c(S(=O)(=O)NCCCN2CCOCC2)ccc(Cl)c1Cl	-1	-3	45*	-2	i
